Laboratory results: ChEMBL document CHEMBL2331282, “9-[2-(R)-(Phosphonomethoxy)propyl]-2,6-diaminopurine (R)-PMPDAP and its prodrugs: optimized preparation, including identification of by-products formed, and antiviral evaluation in vitro” (Bioorg Med Chem, 2013)
Activity calls are given as the source filed them. The calls are words filed in the database; no cut-off is given here.

Tests used:
[1] = system: Human immunodeficiency virus 2; assay: Antiviral activity against Human immunodeficiency virus 2 infected in human CEM cells assessed as reduction of virus-induced cytopathogenicity; format: functional, organism-based; details: Human immunodeficiency virus 2, CCRF-CEM
[2] = Cytotoxicity against cat CRFK cells assessed as alteration of cell morphology up to 100 uM by microscopic analysis; format: cell-based, Felis catus
[3] = system: Human betaherpesvirus 5; assay: Antiviral activity against Human cytomegalovirus infected in human HEL cells assessed as reduction of virus-induced cytopathogenicity; format: functional, organism-based; details: Human betaherpesvirus 5, HEL
[4] = system: Coxsackievirus B4; assay: Antiviral activity against Coxsackievirus B4 infected in human HeLa cells assessed as reduction of virus-induced cytopathogenicity; format: functional, organism-based; details: Enterovirus B
[5] = system: Human respirovirus 3; assay: Antiviral activity against Parainfluenza virus 3 infected in dog MDCK cells assessed as reduction of virus-induced cytopathogenicity; format: functional, organism-based; details: Human respirovirus 3, MDCK
[6] = system: Sindbis virus; assay: Antiviral activity against Sindbis virus infected in dog MDCK cells assessed as reduction of virus-induced cytopathogenicity; format: functional, organism-based
[7] = system: Feline coronavirus; assay: Antiviral activity against Feline coronavirus infected in cat CRFK cells assessed as reduction of virus-induced cytopathogenicity; format: functional, organism-based; details: Alphacoronavirus 1, CRFK
[8] = Cytotoxicity against human HeLa cells assessed as alteration of cell morphology up to 100 uM by microscopic analysis; format: cell-based
[9] = Cytotoxicity against human HEL cells assessed as alteration of cell morphology up to 100 uM by microscopic analysis; format: cell-based
[10] = Cytotoxicity against dog MDCK cells assessed as alteration of cell morphology up to 100 uM by microscopic analysis; format: cell-based, Canis lupus familiaris
[11] = system: Vesicular stomatitis virus; assay: Antiviral activity against Vesicular stomatitis virus infected in human HEL cells assessed as reduction of virus-induced cytopathogenicity; format: functional, organism-based
[12] = system: Mammalian orthoreovirus 1; assay: Antiviral activity against Reovirus 1 infected in dog MDCK cells assessed as reduction of virus-induced cytopathogenicity; format: functional, organism-based; details: Mammalian orthoreovirus 1, MDCK
[13] = system: Felid alphaherpesvirus 1; assay: Antiviral activity against Feline herpes virus infected in cat CRFK cells assessed as reduction of virus-induced cytopathogenicity; format: functional, organism-based; details: Felid alphaherpesvirus 1, CRFK
[14] = system: Coxsackievirus B4; assay: Antiviral activity against Coxsackievirus B4 infected in dog MDCK cells assessed as reduction of virus-induced cytopathogenicity; format: functional, organism-based; details: Enterovirus B
[15] = system: Human alphaherpesvirus 1; assay: Antiviral activity against Herpes simplex virus 1 infected in human HEL cells assessed as reduction of virus-induced cytopathogenicity; format: functional, organism-based; details: Human alphaherpesvirus 1, HEL
[16] = system: Vesicular stomatitis virus; assay: Antiviral activity against Vesicular stomatitis virus infected in human HeLa cells assessed as reduction of virus-induced cytopathogenicity; format: functional, organism-based
[17] = Cytotoxicity against human CEM cells assessed as alteration of cell morphology by microscopic analysis; format: cell-based; details: CEM cells (CCRF-CEM)
[18] = system: Respiratory syncytial virus; assay: Antiviral activity against Respiratory syncytial virus infected in human HeLa cells assessed as reduction of virus-induced cytopathogenicity; format: functional, organism-based
[19] = system: Human alphaherpesvirus 2; assay: Antiviral activity against Herpes simplex virus 2 infected in human HEL cells assessed as reduction of virus-induced cytopathogenicity; format: functional, organism-based; details: Human alphaherpesvirus 2, HEL
[20] = system: Human immunodeficiency virus 1; assay: Antiviral activity against Human immunodeficiency virus 1 infected in human CEM cells assessed as reduction of virus-induced cytopathogenicity; format: functional, organism-based; details: Human immunodeficiency virus 1, CCRF-CEM
[21] = system: Punta Toro virus; assay: Antiviral activity against Punta Toro virus infected in dog MDCK cells assessed as reduction of virus-induced cytopathogenicity; format: functional, organism-based
[22] = Cytotoxicity against cat CRFK cells assessed as decrease in cell viability after 3 days by CellTiter 96 Aqueous One solution assay; format: cell-based, Felis catus; details: 72 h
[23] = system: Feline immunodeficiency virus; assay: Antiviral activity against Feline immunodeficiency virus infected in cat CRFK cells assessed as decrease in FIV p24 antigen level treated post-viral infection measured after 6 days by ELISA; format: functional, organism-based; details: 144 h
In short: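 CrFK cells (5000/well) pre-seeded 24 h at 37 °C, 5% CO2; washed with PBS containing 50 µg/ml DEAE-dextran, inoculated with 100 CCID50 FIV plus serial compound dilutions; after 2 h washed and overlaid with 5% FCS DMEM plus compound.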

[24] = system: MT4; assay: Cytotoxicity against human MT4 cells assessed as decrease in cell viability after 5 days by CellTiter Glo assay; format: cell-based; details: mt4, 120 h
In short: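 MT-4 cells, 2000/well, in RPMI 1640 with 10% FBS plus penicillin/streptomycin; 3-fold serial dilutions, 10 concentrations, final DMSO ≤0.5%; 10 µM puromycin and 0.5% DMSO controls.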

[25] = system: Human immunodeficiency virus 1; assay: Antiviral activity against Human immunodeficiency virus 1 3B infected in human MT4 cells assessed as reduction of virus-induced cytopathicity treated post-viral infection measured after 5 days by Cell-Titer Glo assay; format: functional, organism-based; details: MT4, 120 h
[26] = system: Felid alphaherpesvirus 1; assay: Antiviral activity against Feline herpes virus at non-toxic concentration; format: functional, organism-based
[27] = system: Human alphaherpesvirus 3; assay: Antiviral activity against TK+ Varicella zoster virus OKA; format: functional; details: Human alphaherpesvirus 3, strain Oka vaccine
[28] = system: Coxsackievirus B4; assay: Antiviral activity against Coxsackievirus B4 infected in african green monkey Vero cells; format: functional, organism-based; details: Enterovirus B
[29] = system: Vaccinia virus; assay: Antiviral activity against Vaccinia virus at non-toxic concentration; format: functional, organism-based; details: Orthopoxvirus vaccinia
[30] = system: Human betaherpesvirus 5; assay: Antiviral activity against Human cytomegalovirus at non-toxic concentration; format: functional, organism-based
[31] = system: Human alphaherpesvirus 1; assay: Antiviral activity against Herpes simplex virus 1 at non-toxic concentration; format: functional, organism-based
[32] = system: Human alphaherpesvirus 3; assay: Antiviral activity against TK- Varicella zoster virus O7-1; format: functional, organism-based; details: Human alphaherpesvirus 3, O7-1
[33] = system: Punta Toro virus; assay: Antiviral activity against Punta Toro virus infected in african green monkey Vero cells; format: functional, organism-based
[34] = system: Human alphaherpesvirus 2; assay: Antiviral activity against Herpes simplex virus 2 at non-toxic concentration; format: functional, organism-based

SMILES: C[C@@H](O)CNc1nc(N)c2ncn(C[C@@H](C)O)c2n1
- EC50 [1]: > 100 µg/mL
- MCC [2]: > 100 µg/mL
- EC50 [3]: > 100 µg/mL
- EC50 [4]: > 100 µg/mL
- EC50 [5]: > 100 µg/mL
- EC50 [6]: > 100 µg/mL
- EC50 [7]: > 100 µg/mL
- MCC [8]: > 100 µg/mL
- MCC [9]: > 100 µg/mL
- MCC [10]: > 100 µg/mL
- EC50 [11]: > 100 µg/mL
- EC50 [12]: > 100 µg/mL
- EC50 [13]: > 100 µg/mL
- EC50 [14]: > 100 µg/mL
- EC50 [15]: > 100 µg/mL
- EC50 [16]: > 100 µg/mL
- MCC [17]: > 100 µg/mL
- EC50 [18]: > 100 µg/mL
- EC50 [19]: > 100 µg/mL
- EC50 [20]: > 100 µg/mL
- EC50 [21]: > 100 µg/mL

SMILES: CCOC(=O)[C@H](C)NP(=O)(CO[C@H](C)Cn1cnc2c(N)nc(N)nc21)N[C@@H](C)C(=O)OCC
- CC50 [22]: 215000 nM
- EC50 [23]: 1100 nM
- CC50 [24]: > 100000 nM
- EC50 [25]: 290 nM

SMILES: C[C@H](Cn1cnc2c(N)nc(N)nc21)OCP(=O)(O)O
- CC50 [22]: > 500000 nM
- EC50 [23]: 120 nM
- CC50 [24]: > 100000 nM
- EC50 [25]: 940 nM

SMILES: C[C@@H](O)CNc1nc(N)nc2c1ncn2C[C@@H](C)O
- EC50 [1]: > 100 µg/mL
- MCC [2]: > 100 µg/mL
- EC50 [3]: > 100 µg/mL
- EC50 [4]: > 100 µg/mL
- EC50 [5]: > 100 µg/mL
- EC50 [6]: > 100 µg/mL
- EC50 [7]: > 100 µg/mL
- MCC [8]: > 100 µg/mL
- MCC [9]: > 100 µg/mL
- MCC [10]: > 100 µg/mL
- EC50 [11]: > 100 µg/mL
- EC50 [12]: > 100 µg/mL
- EC50 [13]: > 100 µg/mL
- EC50 [14]: > 100 µg/mL
- EC50 [15]: > 100 µg/mL
- EC50 [16]: > 100 µg/mL
- MCC [17]: > 100 µg/mL
- EC50 [18]: > 100 µg/mL
- EC50 [19]: > 100 µg/mL
- EC50 [20]: > 100 µg/mL
- EC50 [21]: > 100 µg/mL

SMILES: C[C@H](Cn1cnc2c(NCP(=O)(O)O)nc(N)nc21)OCP(=O)(O)O
- EC50 [1]: > 100 µg/mL
- MCC [2]: > 100 µg/mL
- EC50 [3]: > 100 µg/mL
- EC50 [4]: > 100 µg/mL
- EC50 [5]: > 100 µg/mL
- EC50 [6]: > 100 µg/mL
- EC50 [7]: > 100 µg/mL
- MCC [8]: > 100 µg/mL
- MCC [9]: > 100 µg/mL
- MCC [10]: > 100 µg/mL
- EC50 [11]: > 100 µg/mL
- EC50 [12]: > 100 µg/mL
- EC50 [13]: > 100 µg/mL
- EC50 [14]: > 100 µg/mL
- EC50 [15]: > 100 µg/mL
- EC50 [16]: > 100 µg/mL
- MCC [17]: > 100 µg/mL
- EC50 [18]: > 100 µg/mL
- EC50 [19]: > 100 µg/mL
- EC50 [20]: > 100 µg/mL
- EC50 [21]: > 100 µg/mL

SMILES: CCCCCCCCCCCCCCCCOCCCOP(=O)([O-])CO[C@H](C)Cn1cnc2c(N)nc(N)nc21.[Na+]
- Activity [26]: inactive
- EC50 [27]: < 0.032 µg/mL
- EC50 [28]: 9 µg/mL
- CC50 [22]: 96000 nM
- Activity [29]: inactive
- EC50 [23]: 0.58 nM
- CC50 [24]: 19800 nM
- Activity [30]: inactive
- Activity [31]: inactive
- EC50 [32]: 0.058 µg/mL
- EC50 [25]: 2.24 nM
- EC50 [33]: 12 µg/mL
- Activity [34]: inactive
